In PMC12799515 (Journal of Orthopaedic Translation, 2025):

Assays:
[1] = no reference given; cited from earlier work
[2] = system: mitophagy-related genes Pink1, Prkn, LC3b, p62 in inTPCs; test: qRT–PCR of mitophagy-related genes in inTPCs; assay type: cell-based, C57BL/6 J mice; conditions: 1 μM CCCP or 5 μM CsA, three stimulation cycles in ODM, vs vehicle
How it was run: (§1)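 Mouse tendon cells (passage 3–4) received three 4-day cycles: 2 days of ODM containing test compound or equal-volume solvent, then 2 days of plain ODM. Transcripts were measured by SYBR Green qRT–PCR, normalised to Gapdh, with relative expression calculated by the 2−ΔΔCt method.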

[3] = system: PINK1, Parkin, LC3BⅡ, p62 in inTPCs; test: Western blotting of mitophagy-related proteins in inTPCs; assay type: cell-based, C57BL/6 J mice
How it was run: (§2)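 Mouse tendon cells were treated in one of two ways: three 4-day cycles (2 days ODM with test compound or solvent, then 2 days plain ODM), or 2 days of osteogenic induction with 100 nM Slc25a4 siRNA (RNAiMAX) ±1 μM test compound added on day 2. Proteins were extracted in RIPA with protease/phosphatase inhibitors, heated to 100 °C for 10 min, separated by SDS-PAGE, transferred to PVDF, blocked with 5% milk and detected by ECL. Bands were quantified by densitometry.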

[4] = system: osteogenic-related genes Ocn, Runx2, Alpl in inTPCs; test: qRT–PCR of osteogenic-related genes in inTPCs; assay type: cell-based, C57BL/6 J mice; conditions: 1 μM CCCP or 5 μM CsA, three stimulation cycles in ODM, vs vehicle
How it was run: as §1

[5] = system: inTPCs; test: ALP and ARS staining of inTPCs; assay type: cell-based, C57BL/6 J mice; conditions: 1 μM CCCP or 5 μM CsA, vs vehicle; for ARS staining: four stimulation cycles; for ALP staining: three stimulation cycles
How it was run: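 Mouse tendon cells were digested with collagenase, grown in low-glucose DMEM/15% FBS and used at passage 3–4. Each cycle was 2 days of ODM (high-glucose DMEM, 10−8 M dexamethasone, 50 μg/mL vitamin C, 10 mM β-glycerol phosphate, 10% FBS) with test compound or solvent, then 2 days of plain ODM. ALP: 3 cycles, 4% PFA 30 min, BCIP/NBT stain. ARS: 4 cycles, kit fixative 20 min. Positive ratio quantified by image analysis.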

[6] = system: inTPCs; test: Cell viability; assay type: cell-based, C57BL/6 J mice; conditions: 1 μM CCCP or 5 μM CsA, 48 h
How it was run: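 Mouse tendon cells (passage 3–4) were seeded in 96-well plates and exposed to test compound at varying concentrations (0, 0.1, 0.5, 1, 5, 10 μM for the inhibitor) for 48 h. They were then incubated with 10% CCK-8 at 37 °C for 1 h, and absorbance was read at 450 nm to calculate viability.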

[7] = system: inTPCs; test: Apoptosis; assay type: cell-based, C57BL/6 J mice; conditions: 1 μM CCCP or 5 μM CsA
[8] = system: OCN, RUNX2, ALP in inTPCs; test: Western blotting of osteogenic-related proteins in inTPCs; assay type: cell-based, C57BL/6 J mice; conditions: for protein expression of OCN, RUNX2, ALP: 1 μM CCCP or 5 μM CsA, three stimulation cycles in ODM, vs vehicle
How it was run: as §2

[9] = system: ANT1 in inTPCs; test: ANT1/Slc25a4 expression in inTPCs; assay type: cell-based, C57BL/6 J mice; conditions: two days osteogenic induction, 1 μM CCCP
How it was run: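 Mouse tendon cells under 2 days of osteogenic induction were transfected with 100 nM Slc25a4 siRNA or control siRNA (RNAiMAX) for 2 days, with 1 μM test compound added on day 2. ANT1 protein was measured by western blot (RIPA lysis with protease/phosphatase inhibitors, 100 °C 10 min, SDS-PAGE, PVDF, 5% milk block, ECL, band densitometry). Slc25a4 mRNA was measured by SYBR qRT–PCR against Gapdh (2−ΔΔCt).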

[10] = system: mitophagy; conditions: cited from earlier work
[11] = 1 μM CCCP or 5 μM CsA, three stimulation cycles in ODM, vs vehicle
[12] = two days osteogenic induction, 100 nM si-Slc25a4 two days, or 1 μM CCCP

Molecule	toxicity of ANT1 inhibitors [1]	gene expression of Pink1, Prkn, LC3b [2]	p62 gene expression [2]	p62 protein expression [3, 11]	protein expression of PINK1, Parkin, LC3BⅡ [3, 11]	gene expression of Ocn, Runx2, Alpl [4]	ARS staining [5]	ALP staining [5]	protein expression of OCN, RUNX2, ALP [8]	further results
CO[C@H](C/C=C\C=C\CC/C=C/C[C@H](C)/C=C/C(=C\C(=O)O)CC(=O)O)/C(C)=C\C=C(/C)C(=O)O [BKA, bongkrekic acid]	toxic agents unsuitable for clinical use									
C=C1[C@@H]2CC[C@H]3[C@]4(C)C[C@H](O[C@@H]5O[C@H](CO)[C@@H](OS(=O)(=O)O)[C@H](OS(=O)(=O)O)[C@H]5OC(=O)CC(C)C)CC(C(=O)O)(C(=O)O)[C@H]4CC[C@]3(C2)[C@H]1O [CATR, carboxyatractyloside]	toxic agents unsuitable for clinical use									
N#CC(C#N)=NNc1cccc(Cl)c1 [CCCP, carbonyl cyanide 3-chlorophenylhydrazone]		increased	suppressed	p62 suppression	upregulated	increased	increased	increased	upregulated	p62 protein expression [3, 12]: suppressed; protein expression of PINK1, Parkin, LC3BⅡ [3, 12]: promoted; cell viability (poisoning) [6]: did not cause poisoning; apoptosis [7]: did not cause poisoning (Fig. 3A and B) or apoptosis; protein expression of RUNX2, ALP [8, 12]: promoted; ANT1 protein expression [9]: did not affect ANT1 expression
OC1c2cc3ccc4cccc5ccc(c2C2OC2C1O)c3c45 (stereo not shown) [benzo(a)pyrene-7,8-dihydrodiol-9, 10-epoxide]										mitophagy [10]: suppressed
cyclosporin A [CsA]		suppressed	promoted	p62 accumulation	downregulated	suppressed	reduced	reduced	downregulated	
